From ChEMBL document CHEMBL5331146, “Evaluating Alkaline Phosphatase-Instructed Self-Assembly of d-Peptides for Selectively Inhibiting Ovarian Cancer Cells” (J Med Chem, 2023)
Activity calls are given as the source filed them. Square brackets hold non-standard residues; d marks the D form. Peptide text beside a SMILES is read from it. * marks the point of attachment. d(pY) = N[C@H](Cc1ccc(OP(=O)(O)O)cc1)C(=O)O; Acetyl(2-naphthyl) = O=C(Cc1ccc2ccccc2c1)*

Columns and labels:
OVSAHO [1] = experiment: Cytotoxicity against human OVSAHO cells assessed as inhibition of cell growth incubated for 72 hrs by MTT assay; format: functional, cell-based
Method in brief: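 OVSAHO cells incubated 72 h with each EISA substrate across a concentration series; viability measured and IC50 derived.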

OVSAHO [2] = experiment: Cytotoxicity against human OVSAHO cells assessed as enhancement in cell growth inhibition at 20 uM incubated for 24 hrs in presence of 2.5 to 10 uM paclitaxel by MTT assay; format: functional, cell-based
Method in brief: (§1)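 OVSAHO cells are co-treated for 24 h with the EISA substrate at a fixed 20 μM plus the partner drug over its concentration range. Viability is compared with substrate alone and drug alone. Significance is given as p thresholds (ns, *, **, ***).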

OVSAHO [3] = experiment: Cytotoxicity against human OVSAHO cells assessed as enhancement in cell growth inhibition at 20 uM incubated for 24 hrs in presence of 1.25 to 2.5 uM cisplatin by MTT assay; format: functional, cell-based; method in brief: as §1
[4] = Cytotoxicity against human A2780-Res cells assessed as inhibition of cell growth incubated for 72 hrs by MTT assay; format: functional, cell-based
Method in brief: (§2)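 Cell viability after 72 h continuous exposure of each ovarian or CHO cell line to the substrate over a concentration series. IC50 is taken from the 72 h viability curves.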

OVSAHO [5] = experiment: Cytotoxicity against human OVSAHO cells assessed as enhancement in cell growth inhibition at 20 uM incubated for 24 hrs in presence of 25 to 50 uM talazoparib by MTT assay; format: functional, cell-based; method in brief: as §1
OVSAHO [6] = experiment: Cytotoxicity against human OVSAHO cells assessed as enhancement in cell growth inhibition at 20 uM incubated for 24 hrs in presence of 0.5 to 2 uM 2-((4-(cyclopropanecarbonyl)piperazin-1-yl)methyl)benzo[d]isothiazol-3(2H)-one by MTT assay; format: functional, cell-based; method in brief: as §1
OVSAHO [7] = experiment: Cytotoxicity against human OVSAHO cells assessed as enhancement in cell growth inhibition at 10 to 20 uM incubated for 24 to 72 hrs in presence of doxorubicin by MTT assay; format: functional, cell-based; settings: dose 10-20 µM, time 24-72 hrs
Method in brief: (§3)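 OVSAHO cells are exposed to a series of substrate concentrations combined with doxorubicin, alongside each agent alone. Viability is read at 24 h, 48 h and 72 h. Single-agent doxorubicin was also run at 1.25, 2.5 and 5 μM. Significance is given as p thresholds.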

OVSAHO [8] = experiment: Cytotoxicity against human OVSAHO cells assessed as enhancement in cell growth inhibition at 20 uM incubated for 24 hrs in presence of 1.25 to 5 uM 3-((4-(tert-butyl)phenyl)sulfonyl)acrylonitrile by MTT assay; format: functional, cell-based; method in brief: as §1
OVSAHO [9] = experiment: Cytotoxicity against human OVSAHO cells assessed as enhancement in cell growth inhibition at <5 uM incubated for 24 to 72 hrs in presence of doxorubicin by MTT assay; format: functional, cell-based; settings: time 24-72 hrs; method in brief: as §3
OVSAHO [10] = experiment: Cytotoxicity against human OVSAHO cells assessed as cell viability at 20 uM incubated for 24 hrs in presence of doxorubicin by MTT assay (reference value: 120%); format: functional; settings: read-out: Activity
OVSAHO [11] = experiment: Cytotoxicity against human OVSAHO cells assessed as enhancement in cell growth inhibition at 20 uM incubated for 24 hrs in presence of 25 to 50 uM Bortezomib by MTT assay; format: functional, cell-based; method in brief: as §1
OVSAHO [12] = experiment: Cytotoxicity against human OVSAHO cells assessed as enhancement in cell growth inhibition at 20 uM incubated for 24 hrs in presence of 50 to 200 nM methyl (5R,7R,8S)-7-hydroxy-8-methyl-15-oxo-5,6,7,8,14,15-hexahydro-13H-16-oxa-4b,8a,14-triaza-5,8-methanodibenzo[b,h]cycloocta[jkl]cyclopenta[e]-as-indacene-7-carboxylate by MTT assay; format: functional, cell-based; method in brief: as §1
[13] = Cytotoxicity against mouse GEMM 4306 cells assessed as inhibition of cell growth incubated for 72 hrs by MTT assay; format: functional, cell-based; settings: GEMM 4306, 72 h; method in brief: as §2
OVSAHO [14] = experiment: Cytotoxicity against human OVSAHO cells assessed as enhancement in cell growth inhibition at 20 uM incubated for 24 hrs in presence of 1 to 20 uM ethyl (2-((cyanocarbonyl)(2,4-dimethoxyphenyl)amino)-2-(thiophen-2-yl)acetyl)glycinate by MTT assay; format: functional, cell-based; method in brief: as §1
[15] = Cytotoxicity against CHOK cells assessed as inhibition of cell growth incubated for 72 hrs by MTT assay; format: functional, cell-based; settings: Cricetulus griseus; method in brief: as §2
OVSAHO [16] = experiment: Cytotoxicity against human OVSAHO cells assessed as inhibition of cell growth at 1.25 to 5 uM incubated for 24 hrs by MTT assay relative to control; format: functional; parameters: scale not given: the % may be the effect or the level left; settings: dose 1.25-5 µM
Method in brief: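 OVSAHO cells treated with doxorubicin alone at 1.25, 2.5 and 5 μM for 24 h; cell viability measured.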

Work on `COC(=O)CC[C@@H](NC(=O)[C@@H](Cc1ccc(OP(=O)(O)O)cc1)NC(=O)[C@@H](Cc1ccccc1)NC(=O)[C@@H](Cc1ccccc1)NC(=O)[C@@H](CC(C)C)NC(=O)Cc1ccc2ccccc2c1)C(=O)OC` yielded an IC50 (OVSAHO [1]) of over 200 µM.
`COC(=O)CC[C@@H](NC(=O)[C@@H](Cc1ccc(OP(=O)(O)O)cc1)NC(=O)[C@@H](Cc1ccccc1)NC(=O)[C@@H](Cc1ccccc1)NC(=O)[C@H](CC(C)C)NC(=O)Cc1ccc2ccccc2c1)C(=O)OC` showed an IC50 (OVSAHO [1]) of 46.9 µM.
For `COC(=O)CC[C@@H](NC(=O)[C@@H](Cc1ccc(OP(=O)(O)O)cc1)NC(=O)[C@@H](Cc1ccccc1)NC(=O)[C@@H](Cc1ccccc1)NC(=O)[C@@H](Cc1ccccc1)NC(=O)Cc1ccc2ccccc2c1)C(=O)OC`, the IC50 (OVSAHO [1]) was over 200 µM.
For `COC(=O)CC[C@@H](NC(=O)[C@@H](Cc1ccc(OP(=O)(O)O)cc1)NC(=O)[C@H](CC(C)C)NC(=O)[C@@H](Cc1ccccc1)NC(=O)[C@@H](Cc1ccccc1)NC(=O)Cc1ccc2ccccc2c1)C(=O)OC`, the IC50 (OVSAHO [1]) was 70.5 µM.
For `COC(=O)CC[C@@H](NC(=O)[C@@H](Cc1ccc(OP(=O)(O)O)cc1)NC(=O)[C@@H](Cc1ccccc1)NC(=O)[C@@H](Cc1ccccc1)NC(=O)Cc1ccc2ccccc2c1)C(=O)OC` ({Acetyl(2-naphthyl)}-[dF][dF][d(pY)][dE](OMe)-OMe), the Activity (OVSAHO [2]) was “inactive”, the Activity (OVSAHO [3]) was “Active” and the IC50 [4] was over 200 µM. The Activity (OVSAHO [5]) was “inactive”, the Activity (OVSAHO [6]) was “inactive” and the Activity (OVSAHO [7]) was “Active”. The Activity (OVSAHO [8]) was “Active”, the Activity (OVSAHO [9]) was “inactive” and the viability at 20 µM (OVSAHO [10]) was 20%. For the same molecule, the Activity (OVSAHO [11]) was “inactive”, the Activity (OVSAHO [12]) was “Active” and the IC50 [13] was over 200 µM. For the same molecule, the Activity (OVSAHO [14]) was “inactive” and the IC50 [15] was over 200 µM.
Work on `COc1cccc2c1C(=O)c1c(O)c3c(c(O)c1C2=O)C[C@@](O)(C(=O)CO)C[C@@H]3O[C@H]1C[C@H](N)[C@H](O)[C@H](C)O1` [DOXORUBICIN] yielded an Activity (OVSAHO [16]) of about 75%.
